Test results published in ChEMBL document CHEMBL1121449, “Synthesis and antineoplastic activity of hydroquinone dialdehydes” (J Med Chem, 1980).

How the values were obtained:
[1] = tested on: Mus musculus; assay: Tested for number of animal surviving at least 50 days out of 5 animal treated at dose of 0.63 mg/kg; assay type: functional
Outline: (§1)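 Female CD-1 mice, Sarcoma 180 ascites, 0.1 mL of 10^7 cells/mL given ip. Drug in 0.9% NaCl, 5% ethanol, Tween 80, serially diluted with saline. Dosed ip at 0.5 mL daily for 6 days from 24 h post-implant; daily dose based on starting mean weight. T/C is the mean survival of treated mice dying before 50 days vs controls. Survivors are those alive ≥50 days out of those treated.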

[2] = tested on: Mus musculus; assay: Tested for number of animal surviving at least 50 days out of 10 animal treated at dose of 1.25 mg/kg; assay type: functional; outline: as §1
[3] = tested on: Mus musculus; assay: Tested for number of animal surviving at least 50 days out of 15 animal treated at dose of 5 mg/kg; assay type: functional; outline: as §1
[4] = tested on: Mus musculus; assay: Tested for change in body weight from onset to termination at dose of mg/kg; assay type: functional
Outline: (§2)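 Female CD-1 mice inoculated ip with 0.1 mL of 10^7 Sarcoma 180 ascites cells/mL. Drug in 0.9% NaCl with 5% ethanol and Tween 80, serially diluted in saline, given ip once daily for 6 days starting 24 h after implantation. Dose based on mean starting weight. Controls received saline. Weight change recorded from day 0 to day 7, as % change.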

[5] = tested on: Mus musculus; assay: Tested for number of animal surviving at least 50 days out of 5 animal treated at dose of 0.31 mg/kg; assay type: functional; outline: as §1
[6] = tested on: Mus musculus; assay: Tested for change in body weight from onset to termination at dose of 2.5 mg/kg; assay type: functional; outline: as §2
[7] = tested on: Mus musculus; assay: Tested for mean survival time treated animal not surviving 50 days as a percentage at dose of 1.25 mg/kg; assay type: functional; outline: as §1
[8] = Tested for inhibition of growth of sarcoma 180 cells in culture; assay type: functional, cell-based; settings: Mus musculus
Outline: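 Sarcoma 180 cells in suspension in Fischer's medium with 10% horse serum and penicillin/streptomycin, seeded at 10^4 cells/mL. Drug added from 10× stocks in 10% Me2SO/PBS, final 1–100 μM. Control cultures contained 1% Me2SO. Triplicate Coulter counts at 24, 48 and 72 h. IC50 read from a plot of inhibition of cell-number increase at 72 h versus concentration.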

[9] = tested on: Mus musculus; assay: Tested for change in body weight from onset to termination at dose of 5 mg/kg; assay type: functional; outline: as §2
[10] = tested on: Mus musculus; assay: Tested for number of animal surviving at least 50 days out of 5 animal treated at dose of 10 mg/kg; assay type: functional; outline: as §1
[11] = tested on: Mus musculus; assay: Tested for mean survival time treated animal not surviving 50 days as a percentage at dose of 0.63 mg/kg; assay type: functional; outline: as §1
[12] = tested on: Mus musculus; assay: Tested for mean survival time treated animal not surviving 50 days as a percentage at dose of 10 mg/kg; assay type: functional; outline: as §1
[13] = tested on: Mus musculus; assay: Tested for mean survival time treated animal not surviving 50 days as a percentage at dose of 5 mg/kg; assay type: functional; outline: as §1
[14] = tested on: Mus musculus; assay: Tested for mean survival time treated animal not surviving 50 days as a percentage at dose of 0.31 mg/kg; assay type: functional; outline: as §1
[15] = tested on: Mus musculus; assay: Tested for change in body weight from onset to termination at dose of 10 mg/kg; assay type: functional
Outline: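 Tumor-bearing mice were dosed ip once daily for 6 consecutive days from 24 h after ip tumor implantation; saline controls. Each group was weighed on day 7, the day after the last injection, and the change from the implantation day (day 0) was expressed as % body-weight change, used as a toxicity measure.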

[16] = tested on: Mus musculus; assay: Tested for number of animal surviving at least 50 days out of 15 animal treated at dose of 2.5 mg/kg; assay type: functional; outline: as §1
[17] = tested on: Mus musculus; assay: Tested for mean survival time treated animal not surviving 50 days as a percentage at dose of 2.5 mg/kg; assay type: functional; outline: as §1
[18] = tested on: Mus musculus; assay: Tested for change in body weight from onset to termination at dose of 0.63 mg/kg; assay type: functional; outline: as §2
[19] = tested on: Mus musculus; assay: Tested for change in body weight from onset to termination at dose of 1.25 mg/kg; assay type: functional; outline: as §2

## O=Cc1ccccc1C=O [ORTHO-PHTHALALDEHYDE]
[1]
  Survivors: 0
[2]
  Survivors: 1
[3]
  Survivors: 0
[4]
  Activity: 15%
[5]
  Survivors: 0
[6]
  Activity: 0%
[7]
  Activity: 176%
[8]
  IC50: 12 µM
[9]
  Activity: -2%
[10]
  Survivors: 0
[11]
  Activity: 193%
[12]
  Activity: 43%
[13]
  Activity: 99%
[14]
  Activity: 121%
[15]
  Activity: -3%
[16]
  Survivors: 0
[17]
  Mean survival time, treated vs control (T/C): 154%
[18]
  Activity: 5%
[19]
  Activity: 4%
